Source: ChEMBL document CHEMBL4613291, “Structural Elucidation and Antimicrobial Characterization of Novel Diterpenoids from Fabiana densa var. ramulosa” (ACS Med Chem Lett, 2020)
Active and inactive are the calls of the source. The calls are words filed in the database; no cut-off is given here.

Key:
[1] = test system: Staphylococcus epidermidis; assay: Antimicrobial activity against Staphylococcus epidermidis ATCC 12228 assessed as reduction in bacterial growth at 64 uM incubated for 16 hrs by broth dilution method relative to control; assay type: functional; conditions: ATCC 12228, 16 h
Outline: (§1)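 Bacterial growth was measured with the strain panel split into Gram-negative and Gram-positive groups. Growth is expressed as percentage of vehicle-treated control bacteria. Values are the mean of three independent experiments ± SEM. Each treated group was compared with control for significance (p < 0.05, 0.01, 0.0001). The highest concentration tested was 64 μM.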

Bacillus thuringiensis [2] = assay: Antimicrobial activity against Bacillus thuringiensis B15 assessed as reduction in bacterial growth at 64 uM incubated for 16 hrs by broth dilution method relative to control; assay type: functional; conditions: B15, 16 h; outline: as §1
Staphylococcus aureus [3] = assay: Antimicrobial activity against Staphylococcus aureus ATCC 25923 assessed as reduction in bacterial growth at 64 uM incubated for 16 hrs by broth dilution method relative to control; assay type: functional; conditions: ATCC 25923, 16 h; outline: as §1
[4] = Cytotoxicity against human HaCaT cells assessed as reduction in cell viability at 64 uM incubated for 24 hrs by MTT assay relative to control; assay type: cell-based; conditions: read-out: INH
Outline: (§2)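 Human immortalized keratinocytes (HaCaT) were exposed for 24 h across 16–64 μM. Metabolically active cells were read by MTT and calculated as a percentage of vehicle-treated cells. Values are the mean of three independent experiments ± SEM.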

Escherichia coli = assay: Antimicrobial activity against Escherichia coli ATCC 25922 assessed as reduction in bacterial growth at 16 to 64 uM incubated for 16 hrs by broth dilution method; assay type: functional, organism-based; outline: as §1
Pseudomonas aeruginosa = assay: Antimicrobial activity against Pseudomonas aeruginosa ATCC 27853 assessed as reduction in bacterial growth at 16 to 64 uM incubated for 16 hrs by broth dilution method; assay type: functional, organism-based; outline: as §1
Staphylococcus aureus [5] = assay: Antimicrobial activity against Staphylococcus aureus ATCC 25923 assessed as reduction in bacterial growth at 16 to 64 uM incubated for 16 hrs by broth dilution method; assay type: functional, organism-based; outline: as §1
[6] = test system: Staphylococcus epidermidis; assay: Antimicrobial activity against Staphylococcus epidermidis ATCC 12228 assessed as reduction in bacterial growth at 16 to 64 uM incubated for 16 hrs by broth dilution method; assay type: functional, organism-based; outline: as §1
Priestia megaterium [7] = assay: Antimicrobial activity against Bacillus megaterium Bm11 assessed as reduction in bacterial growth at 16 to 64 uM incubated for 16 hrs by broth dilution method; assay type: functional, organism-based; outline: as §1
Bacillus thuringiensis [8] = assay: Antimicrobial activity against Bacillus thuringiensis B15 assessed as reduction in bacterial growth at 16 to 64 uM incubated for 16 hrs by broth dilution method; assay type: functional, organism-based; outline: as §1
HaCaT = assay: Cytotoxicity against human HaCaT cells assessed as reduction in cell viability at 16 to 64 uM incubated for 24 hrs by MTT assay; assay type: cell-based; outline: as §2
Priestia megaterium [9] = assay: Antimicrobial activity against Bacillus megaterium Bm11 assessed as reduction in bacterial growth at 16 to 64 uM incubated for 16 hrs by broth dilution method relative to control; assay type: functional; outline: as §1

Compound	inhibition at 64 µM [1]	inhibition at 64 µM (Bacillus thuringiensis [2])	inhibition at 64 µM (Staphylococcus aureus [3])	cytotoxicity at 24 h, 64 µM [4]	inhibition (Escherichia coli)	inhibition (Pseudomonas aeruginosa)	inhibition (Staphylococcus aureus [5])	inhibition [6]	inhibition (Priestia megaterium [7])	inhibition (Bacillus thuringiensis [8])	Activity (HaCaT)	inhibition (INH) (Priestia megaterium [9])
C[C@]12C=C[C@@]3(CC[C@@H]4[C@@](C)(COC(=O)C(=O)O)CCC[C@@]4(C)[C@@H]3CC1)C2	50%	50%	40%	36%								
C[C@]12C=C[C@@]3(CC[C@@H]4[C@@](C)(CO)CCC[C@@]4(C)[C@@H]3CC1)C2					inactive	inactive	inactive	inactive	inactive	inactive	Non-Toxic	
C[C@]12C=C[C@@]3(CC[C@@H]4[C@@](C)(COC(=O)CCC(=O)O)CCC[C@@]4(C)[C@@H]3CC1)C2	80%	100%	40%	20%								80%
C[C@]12C=C[C@@]3(CC[C@@H]4[C@@](C)(COC(=O)C(=O)OC[C@@]5(C)CCC[C@]6(C)[C@@H]5CC[C@@]57C=C[C@@](C)(CC[C@H]56)C7)CCC[C@@]4(C)[C@@H]3CC1)C2					inactive	inactive	inactive	inactive	inactive	inactive		
C[C@]12C=C[C@@]3(CC[C@@H]4[C@@](C)(COC(=O)CC(=O)O)CCC[C@@]4(C)[C@@H]3CC1)C2		> 70%		14%			Active	Active	Active	Active		>70%
C[C@]12C=C[C@@]3(CC[C@@H]4[C@@](C)(COC(=O)CC(=O)OC[C@@]5(C)CCC[C@]6(C)[C@@H]5CC[C@@]57C=C[C@@](C)(CC[C@H]56)C7)CCC[C@@]4(C)[C@@H]3CC1)C2					inactive	inactive	inactive	inactive	inactive	inactive		
C[C@]12C=C[C@@]3(CC[C@@H]4[C@@](C)(COC(=O)CCC(=O)OC[C@@]5(C)CCC[C@]6(C)[C@@H]5CC[C@@]57C=C[C@@](C)(CC[C@H]56)C7)CCC[C@@]4(C)[C@@H]3CC1)C2					inactive	inactive	inactive	inactive	inactive	inactive		
